Source: ChEMBL document CHEMBL1138555, “N-acylated and N,N'-diacylated imidazolidine-2-thione derivatives and N,N'-diacylated tetrahydropyrimidine-2(1H)-thione analogues: synthesis and antiproliferative activity” (Eur J Med Chem, 2009)

Key:
MT4 = assay: Antiproliferative activity against human MT4 cells assessed as reduction of growth by MTT assay; assay type: functional, cell-based
Outline: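 MT-4 lymphoblastoid T cells (ATCC) in RPMI 1640 with 10% FCS, penicillin/streptomycin, checked for mycoplasma. 1 × 10⁴ mock-infected cells per well with serial dilutions from a 100 mM DMSO stock. Incubated 4 days at 37 °C, viable cells counted by MTT. IC50 versus untreated controls by linear regression. Mean of three separate experiments.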

CCRF-CEM = assay: Growth inhibition of human CCRF-CEM cells after 48 hrs by sulforhodamine B assay; assay type: functional
Outline: (§1)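 NCI screen panel. Five 10-fold concentrations from 10^-4 to 10^-8 M. Exposure for the last 48 h of a 72 h incubation. Growth estimated by sulforhodamine B protein assay. GI50 is the concentration giving 50% growth inhibition. Where that level was not reached or was exceeded, the value is given as above or below the highest or lowest concentration tested.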

HL-60(TB) = assay: Growth inhibition of human HL-60(TB) cells after 48 hrs by sulforhodamine B assay; assay type: functional; details: HL-60, 48 h
Outline: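 NCI 60-cell-line screen protocol: cells exposed to compound at five 10-fold dilutions from 10^-4 to 10^-8 M for the last 48 h of a 72 h incubation. Sulforhodamine B protein assay estimated viability/growth. GI50 (50% growth inhibition) derived; where not reached or exceeded, reported as greater or less than the highest or lowest concentration tested.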

K562 = assay: Growth inhibition of human K562 cells after 48 hrs by sulforhodamine B assay; assay type: functional; details: K562, 48 h; outline: as §1
MOLT-4 = assay: Growth inhibition of human MOLT4 cells after 48 hrs by sulforhodamine B assay; assay type: functional; details: MOLT-4, 48 h; outline: as §1
[1] = Growth inhibition of human […] cells after 48 hrs by sulforhodamine B assay; assay type: functional; outline: as §1
SR = assay: Growth inhibition of human SR cells after 48 hrs by sulforhodamine B assay; assay type: functional
Outline: (§2)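 NCI in vitro panel screen. Compounds tested at five 10-fold dilutions, 10^-4 to 10^-8 M. Cells in 96-well plates were exposed for the last 48 h of a 72 h incubation. Viability/growth was read by sulforhodamine B protein assay. GI50 is the concentration giving 50% growth inhibition. Values beyond the tested range are reported as greater or less than the maximum or minimum concentration.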

A549 = assay: Growth inhibition of human A549 cells after 48 hrs by sulforhodamine B assay; assay type: functional; details: A549, 48 h; outline: as §1
EKVX = assay: Growth inhibition of human EKVX cells after 48 hrs by sulforhodamine B assay; assay type: functional; outline: as §1
HOP-62 = assay: Growth inhibition of human HOP62 cells after 48 hrs by sulforhodamine B assay; assay type: functional; details: HOP-62, 48 h; outline: as §1
HOP-92 = assay: Growth inhibition of human HOP92 cells after 48 hrs by sulforhodamine B assay; assay type: functional; details: HOP-92, 48 h; outline: as §1
NCI-H23 = assay: Growth inhibition of human NCI-H23 cells after 48 hrs by sulforhodamine B assay; assay type: functional; details: NCI-H23, 48 h; outline: as §1
NCI-H322M = assay: Growth inhibition of human NCI-H322M cells after 48 hrs by sulforhodamine B assay; assay type: functional; outline: as §1
NCI-H460 = assay: Growth inhibition of human NCI-H460 cells after 48 hrs by sulforhodamine B assay; assay type: functional; details: NCI-H460, 48 h; outline: as §1
COLO 205 = assay: Growth inhibition of human COLO205 cells after 48 hrs by sulforhodamine B assay; assay type: functional; details: COLO 205, 48 h; outline: as §1
HCT-116 = assay: Growth inhibition of human HCT116 cells after 48 hrs by sulforhodamine B assay; assay type: functional; details: HCT-116, 48 h; outline: as §1
HCT-15 = assay: Growth inhibition of human HCT15 cells after 48 hrs by sulforhodamine B assay; assay type: functional; details: HCT-15, 48 h; outline: as §1
HT-29 = assay: Growth inhibition of human HT-29 cells after 48 hrs by sulforhodamine B assay; assay type: functional; details: HT-29, 48 h; outline: as §1
KM12 = assay: Growth inhibition of human KM12 cells after 48 hrs by sulforhodamine B assay; assay type: functional; details: KM12, 48 h; outline: as §1
SW-620 = assay: Growth inhibition of human SW620 cells after 48 hrs by sulforhodamine B assay; assay type: functional; details: SW-620, 48 h; outline: as §2
SF-268 = assay: Growth inhibition of human SF268 cells after 48 hrs by sulforhodamine B assay; assay type: functional; details: SF-268, 48 h; outline: as §1
SF-295 = assay: Growth inhibition of human SF295 cells after 48 hrs by sulforhodamine B assay; assay type: functional; details: SF-295, 48 h; outline: as §1
SNB-19 = assay: Growth inhibition of human SNB19 cells after 48 hrs by sulforhodamine B assay; assay type: functional; details: SNB-19, 48 h; outline: as §2
SNB-75 = assay: Growth inhibition of human SNB75 cells after 48 hrs by sulforhodamine B assay; assay type: functional; details: SNB-75, 48 h; outline: as §2
U-251 = assay: Growth inhibition of human U251 cells after 48 hrs by sulforhodamine B assay; assay type: functional; details: U-251, 48 h; outline: as §2
LOX IMVI = assay: Growth inhibition of human LOXIMVI cells after 48 hrs by sulforhodamine B assay; assay type: functional; outline: as §1
Malme-3M = assay: Growth inhibition of human MALME-3M cells after 48 hrs by sulforhodamine B assay; assay type: functional; outline: as §1
M14 = assay: Growth inhibition of human M14 cells after 48 hrs by sulforhodamine B assay; assay type: functional; details: M14, 48 h; outline: as §1
SK-MEL-28 = assay: Growth inhibition of human SK-MEL-28 cells after 48 hrs by sulforhodamine B assay; assay type: functional; details: SK-MEL-28, 48 h; outline: as §1
SK-MEL-5 = assay: Growth inhibition of human SK-MEL-5 cells after 48 hrs by sulforhodamine B assay; assay type: functional; details: SK-MEL-5, 48 h; outline: as §1
UACC-62 = assay: Growth inhibition of human UACC62 cells after 48 hrs by sulforhodamine B assay; assay type: functional; details: UACC-62, 48 h; outline: as §2
OVCAR-3 = assay: Growth inhibition of human OVCAR-3 cells after 48 hrs by sulforhodamine B assay; assay type: functional; details: OVCAR-3, 48 h; outline: as §1
OVCAR-4 = assay: Growth inhibition of human OVCAR4 cells after 48 hrs by sulforhodamine B assay; assay type: functional; details: OVCAR-4, 48 h; outline: as §1
OVCAR-8 = assay: Growth inhibition of human OVCAR8 cells after 48 hrs by sulforhodamine B assay; assay type: functional; details: OVCAR-8, 48 h; outline: as §1
SK-OV-3 = assay: Growth inhibition of human SKOV3 cells after 48 hrs by sulforhodamine B assay; assay type: functional; details: SK-OV-3, 48 h; outline: as §1
786-0 = assay: Growth inhibition of human 786-0 cells after 48 hrs by sulforhodamine B assay; assay type: functional; details: 786-0, 48 h; outline: as §1
ACHN = assay: Growth inhibition of human ACHN cells after 48 hrs by sulforhodamine B assay; assay type: functional; outline: as §1
CAKI-1 = assay: Growth inhibition of human Caki1 cells after 48 hrs by sulforhodamine B assay; assay type: functional; details: CAKI-1, 48 h; outline: as §1
SN12C = assay: Growth inhibition of human SN12C cells after 48 hrs by sulforhodamine B assay; assay type: functional; outline: as §2
TK-10 = assay: Growth inhibition of human TK10 cells after 48 hrs by sulforhodamine B assay; assay type: functional; details: TK-10, 48 h; outline: as §2
UO-31 = assay: Growth inhibition of human UO31 cells after 48 hrs by sulforhodamine B assay; assay type: functional; details: UO-31, 48 h; outline: as §2
PC-3 = assay: Growth inhibition of human PC3 cells after 48 hrs by sulforhodamine B assay; assay type: functional; details: PC-3, 48 h; outline: as §1
DU-145 = assay: Growth inhibition of human DU145 cells after 48 hrs by sulforhodamine B assay; assay type: functional; details: DU-145, 48 h; outline: as §1
MDA-MB-231 = assay: Growth inhibition of human MDA-MB-231 cells after 48 hrs by sulforhodamine B assay; assay type: functional; details: MDA-MB-231, 48 h; outline: as §1
MDA-MB-435 = assay: Growth inhibition of human MDA-MB-435 cells after 48 hrs by sulforhodamine B assay; assay type: functional; details: MDA-MB-435, 48 h; outline: as §1
BT-549 = assay: Growth inhibition of human BT549 cells after 48 hrs by sulforhodamine B assay; assay type: functional; details: BT-549, 48 h; outline: as §1
T47D = assay: Growth inhibition of human T47D cells after 48 hrs by sulforhodamine B assay; assay type: functional; outline: as §2

Structure (SMILES): CCOC(=O)/C(=C/N1CCN(C(=O)c2ccco2)C1=S)C(=O)c1ccccc1
- IC50 (MT4): 4 µM
- GI50 (CCRF-CEM): 15.6 µM
- GI50 (HL-60(TB)): 14.9 µM
- GI50 (K562): 17.7 µM
- GI50 (MOLT-4): 19.6 µM
- GI50 [1]: 12.4 µM
- GI50 (SR): 2.4 µM
- GI50 (A549): 11.6 µM
- GI50 (EKVX): 9.5 µM
- GI50 (HOP-62): 17.3 µM
- GI50 (HOP-92): 23 µM
- GI50 (NCI-H23): 7.7 µM
- GI50 (NCI-H322M): 14.2 µM
- GI50 (NCI-H460): 4.9 µM
- GI50 (COLO 205): 19.2 µM
- GI50 (HCT-116): 8.9 µM
- GI50 (HCT-15): 6.3 µM
- GI50 (HT-29): 19.2 µM
- GI50 (KM12): 10.1 µM
- GI50 (SW-620): 7.9 µM
- GI50 (SF-268): 7.2 µM
- GI50 (SF-295): 16.4 µM
- GI50 (SNB-19): 35.6 µM
- GI50 (SNB-75): 46 µM
- GI50 (U-251): 11.5 µM
- GI50 (LOX IMVI): 6.5 µM
- GI50 (Malme-3M): 13.3 µM
- GI50 (M14): 8.9 µM
- GI50 (SK-MEL-28): 22.2 µM
- GI50 (SK-MEL-5): < 0.005 µM
- GI50 (UACC-62): 7.6 µM
- GI50 (OVCAR-3): 20.2 µM
- GI50 (OVCAR-4): 31 µM
- GI50 (OVCAR-8): 11.7 µM
- GI50 (SK-OV-3): 20 µM
- GI50 (786-0): 12.9 µM
- GI50 (ACHN): 8.5 µM
- GI50 (CAKI-1): 15.9 µM
- GI50 (SN12C): 8.1 µM
- GI50 (TK-10): 12.4 µM
- GI50 (UO-31): 10 µM
- GI50 (PC-3): 19.4 µM
- GI50 (DU-145): 8 µM
- GI50 (MDA-MB-231): 10.8 µM
- GI50 (MDA-MB-435): 14.4 µM
- GI50 (BT-549): 9 µM
- GI50 (T47D): 4.1 µM
